Results: ChEMBL document CHEMBL4325827, “Bifidenone: Structure-Activity Relationship and Advanced Preclinical Candidate” (J Med Chem, 2018)

Assays:
[1] = system: NCI-H460; test: Antiproliferative activity against human NCI-H460 cells after 72 hrs by CellTiter 96 aqueous nonradioactive cell proliferation assay; assay type: functional, cell-based; details: NCI-H460, 72 h
Method in brief: (§1)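 Antiproliferation in cultured tumour cells, at least 3 replicate wells per concentration per experiment. NCI-H460 came from ATCC. M14, NCI/ADR-RES, OVCAR-4, HCT-15, ACHN and SF-295 came from the National Cancer Institute. IC50 reported from single experiments where no SD is given.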

[2] = system: M14; test: Antiproliferative activity against human M14 cells after 72 hrs by CellTiter 96 aqueous nonradioactive cell proliferation assay; assay type: functional, cell-based; details: M14, 72 h; method in brief: as §1
[3] = Plasma concentration in Crl:NU(NCr)-Foxn1 nu mouse at 40 mg/kg, ip injected via vehicle consisting 45% propylene glycol, <3 % tween-20, 20% PEG400, 20% ethanol by LC-MS analysis; assay type: ADME, organism-based; details: in vivo
Method in brief: (§2)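 Male Nu/Nu mice, some bearing NCI-H460 or LOX-IMVI xenografts, given a single ip dose at 3 mL/kg. Organic vehicle components were dissolved first, with the aqueous part added gradually. Mice were euthanized at 1 h or 3 h. Cardiac blood was taken into NaEDTA/NaF plasma separator tubes. Quantification used loratadine internal standard against a spiked blank-plasma curve. Tumours were run as duplicate ~200 mg samples homogenized in 3% SDS and extracted twice with ethyl acetate, assuming 1 g tissue = 1 mL.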

[4] = Ratio of plasma concentration in Crl:NU(NCr)-Foxn1 nu mouse at 40 mg/kg, ip injected via vehicle consisting 40.5% propylene glycol, 2.7% tween-20, 31.5% PEG400, 15.3% ethanol and 10% water measured at 1 hr post injection to IC50 for human NCI-H460 cells; assay type: ADME, organism-based; details: in vivo
[5] = Time at which plasma concentration stays above NCI-H460 IC50 in Crl:NU(NCr)-Foxn1 nu mouse xenografted with human NCI-H460 cells at 40 mg/kg, ip injected via vehicle consisting 40.5% propylene glycol, 2.7% tween-20, 31.5% PEG400, 15.3% ethanol and 10% water by LC-MS analysis; assay type: ADME, organism-based; details: in vivo
[6] = Plasma concentration in Crl:NU(NCr)-Foxn1 nu mouse at 40 mg/kg, ip injected via vehicle consisting 40% propylene glycol, 20% tween-20, 20% PEG400, 20% ethanol […] by LC-MS analysis; assay type: ADME, organism-based; details: in vivo; method in brief: as §2
[7] = Ratio of plasma concentration in Crl:NU(NCr)-Foxn1 nu mouse at 75 to 100 mg/kg, ip injected via vehicle consisting 40.5% propylene glycol, 2.7% tween-20, 31.5% PEG400, 15.3% ethanol and 10% water measured at 6 hrs post injection to IC50 for human NCI-H460 cells; assay type: ADME, organism-based; details: in vivo
[8] = Time at which plasma concentration stays above NCI-H460 IC50 in Crl:NU(NCr)-Foxn1 nu mouse xenografted with human NCI-H460 cells at 40 mg/kg, ip injected via vehicle consisting 40% propylene glycol, 20% tween-20, 20% PEG400, and 20% ethanol by LC-MS analysis; assay type: ADME, organism-based; details: in vivo
[9] = Plasma concentration in Crl:NU(NCr)-Foxn1 nu mouse at 40 mg/kg, ip injected via vehicle consisting 25% propylene glycol, 20% tween-20, 20% PEG400, 20% ethanol by LC-MS analysis; assay type: ADME, organism-based; details: in vivo; method in brief: as §2
[10] = Ratio of plasma concentration in Crl:NU(NCr)-Foxn1 nu mouse at 40 mg/kg, ip injected via vehicle consisting 40.5% propylene glycol, 2.7% tween-20, 31.5% PEG400, 15.3% ethanol and 10% water measured at 30 mins post injection to IC50 for human NCI-H460 cells; assay type: ADME, organism-based; details: in vivo, 0.5 h
[11] = Drug uptake in tumor of human NCI-H460 cells xenografted in Crl:NU(NCr)-Foxn1 nu mouse at 40 mg/kg, ip measured at 3 hrs post injection by LC-MS analysis; assay type: ADME, organism-based, Neoplasm; details: in vivo; method in brief: as §2
[12] = Drug uptake in tumor of human LOXIMVI cells xenografted in Crl:NU(NCr)-Foxn1 nu mouse at 40 mg/kg, ip measured at 3 hrs post injection by LC-MS analysis; assay type: ADME, organism-based, Neoplasm; details: in vivo; method in brief: as §2
[13] = system: OVCAR-4; test: Antiproliferative activity against taxane-resistant human OVCAR4 cells after 72 hrs by CellTiter 96 aqueous nonradioactive cell proliferation assay; assay type: functional, cell-based; details: OVCAR-4, 72 h; method in brief: as §1
[14] = system: NCI/ADR-RES; test: Antiproliferative activity against taxane-resistant human NCI/ADR-RES cells after 72 hrs by CellTiter 96 aqueous nonradioactive cell proliferation assay; assay type: functional, cell-based; method in brief: as §1
[15] = system: UO-31; test: Antiproliferative activity against taxane-resistant human UO31 cells after 72 hrs by CellTiter 96 aqueous nonradioactive cell proliferation assay; assay type: functional, cell-based; details: UO-31, 72 h
[16] = system: HCT-15; test: Antiproliferative activity against taxane-resistant human HCT15 cells after 72 hrs by CellTiter 96 aqueous nonradioactive cell proliferation assay; assay type: functional, cell-based; details: HCT-15, 72 h; method in brief: as §1
[17] = system: EKVX; test: Antiproliferative activity against taxane-resistant human EKVX cells after 72 hrs by CellTiter 96 aqueous nonradioactive cell proliferation assay; assay type: functional, cell-based
[18] = system: ACHN; test: Antiproliferative activity against taxane-resistant human ACHN cells after 72 hrs by CellTiter 96 aqueous nonradioactive cell proliferation assay; assay type: functional, cell-based; method in brief: as §1
[19] = system: SF-295; test: Antiproliferative activity against taxane-resistant human SF295 cells after 72 hrs by CellTiter 96 aqueous nonradioactive cell proliferation assay; assay type: functional, cell-based; details: SF-295, 72 h; method in brief: as §1

C=CC[C@H]1C[C@]2([C@@H](C)Cc3ccc(OC)c(C(=O)NC)c3)OCOC2=CC1=O
IC50 [1]: 1.1 µM
IC50 [2]: 1.4 µM

C=CC[C@H]1C[C@]2([C@@H](C)Cc3ccc(OC(F)(F)F)cc3)OCOC2=CC1=O
IC50 [1]: 3.8 µM
IC50 [2]: > 20 µM

C=CC[C@@H]1C[C@]2([C@H](C)Cc3ccc(OC)c(OC)c3)OCOC2=CC1=O
IC50 [1]: > 4 µM
IC50 [2]: > 4 µM

C=CC[C@H]1C[C@]2([C@@H](C)Cc3cnc(OC)c(OC)c3)OCOC2=CC1=O
IC50 [1]: > 20 µM
IC50 [2]: > 20 µM

C=CC[C@H]1C[C@]2([C@@H](C)Cc3ccc(OC)nc3)OCOC2=CC1=O
IC50 [1]: 0.33 µM
IC50 [2]: 0.18 µM

C=CC[C@H]1C[C@]2([C@@H](C)Cc3cnc(OC)cc3F)OCOC2=CC1=O
IC50 [1]: > 20 µM
IC50 [2]: 8 µM

C=CC[C@H]1C[C@]2([C@@H](C)Cc3ccc(OC)c(O)c3)OCOC2=CC1=O
IC50 [1]: 0.08 µM
IC50 [2]: 0.008 µM

C=CC[C@H]1C[C@]2([C@@H](C)Cc3ccc(OC)c(OC)c3)OCOC2=CC1=O
Drug uptake [3]: Active
Ratio [4]: > 3
Time [5]: 3 h
Drug uptake [6]: Active
Ratio [7]: > 4
Time [8]: 1 h
IC50 [2]: 0.11 µM
Drug uptake [9]: Not Active
Ratio [10]: > 6

C=CC[C@@H]1C[C@]2([C@@H](C)Cc3ccc(OC)c(OC)c3)OCOC2=CC1=O
IC50 [1]: > 4 µM
IC50 [2]: > 4 µM

C=CC[C@H]1C[C@]2([C@@H](C)Cc3cccc(OC)c3)OCOC2=CC1=O
IC50 [1]: 10.6 µM
IC50 [2]: 8.8 µM

C=CC[C@H]1C[C@]2([C@@H](C)Cc3cc(OC)c(OC)cc3F)OCOC2=CC1=O
IC50 [1]: 0.12 µM
IC50 [2]: 0.014 µM

C=CC[C@H]1C[C@]2([C@H](C)Cc3cc(F)c(OC)cc3F)OCOC2=CC1=O
IC50 [1]: 0.035 µM
IC50 [2]: 0.01 µM

C=CC[C@H]1C[C@]2([C@@H](C)Cc3ccc(OC)cc3)OCOC2=CC1=O
IC50 [1]: 0.09 µM
IC50 [2]: 0.02 µM

C=CC[C@H]1C[C@]2([C@@H](C)Cc3ccccc3)OCOC2=CC1=O
IC50 [1]: 9.7 µM
IC50 [2]: 5.1 µM

C=CC[C@H]1C[C@]2([C@@H](C)Cc3ccc(OC)c(NC(C)=O)c3)OCOC2=CC1=O
IC50 [1]: 0.31 µM
IC50 [2]: 0.085 µM

C=CC[C@H]1C[C@]2([C@@H](C)Cc3cc(O)c(OC)cc3F)OCOC2=CC1=O
IC50 [1]: 0.033 µM
IC50 [2]: 0.009 µM

C=CC[C@H]1C[C@]2([C@H](C)Cc3ccc(OC)cc3)OCOC2=CC1=O
IC50 [1]: 0.12 µM
IC50 [2]: 0.081 µM

C=CC[C@H]1C[C@]2(C(C)Cc3cc(C(N)=O)c(OC)cc3F)OCOC2=CC1=O (stereo partly drawn)
IC50 [1]: 0.33 µM
IC50 [2]: 0.004 µM

C=CC[C@H]1C[C@]2([C@@H](C)Cc3ccc(OC(C)=O)cc3)OCOC2=CC1=O
IC50 [1]: > 20 µM
IC50 [2]: > 20 µM

C=CC[C@H]1C[C@]2([C@@H](C)Cc3cc(F)c(OC)cc3F)OCOC2=CC1=O
IC50 [1]: 0.059 µM
IC50 [2]: 0.03 µM
Drug uptake [11]: Active

C=CC[C@H]1C[C@]2([C@@H](C)Cc3cc(C)c(OC)cc3F)OCOC2=CC1=O
IC50 [1]: 0.65 µM
IC50 [2]: 0.23 µM

C=CC[C@H]1C[C@]2(C(C)Cc3ccc(OC)c(OC(C)=O)c3)OCOC2=CC1=O (stereo partly drawn)
IC50 [1]: 0.11 µM
IC50 [2]: 0.016 µM

C=CC[C@H]1C[C@]2([C@@H](C)Cc3ccc(OC)cc3F)OCOC2=CC1=O
Drug uptake [12]: Active
IC50 [1]: 0.094 µM
IC50 [2]: 0.014 µM

C=CC[C@H]1C[C@]2([C@H](C)Cc3ccc(OC)c(F)c3F)OCOC2=CC1=O
IC50 [1]: 3.3 µM
IC50 [2]: 3.8 µM

C=CC[C@H]1C[C@]2([C@@H](C)Cc3ccc(OC)c(N4CCOCC4)c3)OCOC2=CC1=O
IC50 [1]: > 20 µM
IC50 [2]: > 20 µM

C=CC[C@H]1C[C@]2([C@@H](C)Cc3ccc(OC)c(Cl)c3)OCOC2=CC1=O
IC50 [1]: 0.64 µM
IC50 [2]: 0.24 µM

C=CC[C@H]1C[C@]2(C(C)Cc3ccc(OCC)cc3)OCOC2=CC1=O (stereo partly drawn)
IC50 [1]: 0.28 µM
IC50 [2]: 0.65 µM

C=CC[C@H]1C[C@]2(CCc3ccc(OC)c(OC)c3)OCOC2=CC1=O
IC50 [1]: 3.2 µM
IC50 [2]: 2 µM

C=CC[C@H]1C[C@]2([C@H](C)Cc3c(F)cc(OC)cc3F)OCOC2=CC1=O
IC50 [1]: 2.5 µM
IC50 [2]: 0.32 µM

C=CC[C@H]1C[C@]2([C@@H](C)Cc3ccc(OC)c(C)c3)OCOC2=CC1=O
IC50 [1]: 0.63 µM
IC50 [2]: 0.41 µM

C=CC[C@H]1C[C@]2(C(C)Cc3ccc(OC)c(N)c3)OCOC2=CC1=O (stereo partly drawn)
IC50 [1]: 0.18 µM
IC50 [2]: 0.049 µM

CC(=O)O[C@H]1C(=O)[C@@]2(C)[C@H]([C@H](OC(=O)c3ccccc3)[C@]3(O)C[C@H](OC(=O)[C@H](O)[C@@H](NC(=O)c4ccccc4)c4ccccc4)C(C)=C1C3(C)C)[C@]1(OC(C)=O)CO[C@@H]1C[C@@H]2O [PACLITAXEL]
IC50 [13]: > 0.6 µM
IC50 [14]: > 9 µM
IC50 [15]: 0.24 µM
IC50 [16]: 0.19 µM
IC50 [17]: 0.15 µM
IC50 [18]: 0.08 µM
IC50 [19]: 0.056 µM

C=CC[C@H]1C[C@]2([C@H](C)Cc3ccc(OC)c(OC)c3)OCOC2=CC1=O
IC50 [1]: 0.32 µM
IC50 [2]: 0.3 µM

C=CC[C@H]1C[C@]2([C@@H](C)Cc3ccc(OC)c(C#N)c3)OCOC2=CC1=O
IC50 [1]: 0.34 µM
IC50 [2]: 0.18 µM

C=CC[C@H]1C[C@]2([C@@H](C)Cc3ccc(O)cc3)OCOC2=CC1=O
IC50 [1]: > 20 µM
IC50 [2]: > 20 µM

C=CC[C@H]1C[C@]2([C@@H](C)Cc3cc(C#N)c(OC)cc3F)OCOC2=CC1=O
IC50 [1]: 0.15 µM
IC50 [2]: 0.037 µM

C=CC[C@H]1C[C@]2([C@@H](C)Cc3ccc(OC)c(C(N)=O)c3)OCOC2=CC1=O
IC50 [1]: 0.066 µM
IC50 [2]: 0.012 µM

C=CC[C@H]1C[C@]2([C@@H](C)Cc3ccc(OC)c(F)c3)OCOC2=CC1=O
IC50 [1]: 0.09 µM
IC50 [2]: 0.008 µM

C=CC[C@H]1C[C@]2([C@@H](C)Cc3cc(NC(C)=O)c(OC)cc3F)OCOC2=CC1=O
IC50 [1]: 0.071 µM
IC50 [2]: 0.052 µM

C=CC[C@H]1C[C@]2(C(CC)Cc3ccc(OC)c(OC)c3)OCOC2=CC1=O (mixture of isomers)
IC50 [1]: 11 µM
IC50 [2]: 2.6 µM

C=CC[C@H]1C[C@]2(C(C)Cc3ccc(F)cc3)OCOC2=CC1=O (stereo partly drawn)
IC50 [1]: > 20 µM
IC50 [2]: > 20 µM

C=CC[C@H]1C[C@]2([C@@H](C)Cc3cc(N)c(OC)cc3F)OCOC2=CC1=O
IC50 [1]: 0.16 µM
IC50 [2]: 0.029 µM
